In the library only some 1.4% were active in any assay of this set; here they are far more common.
OPRM1-OPRD1 inv: mu-delta opioid heterodimer inverse agonism; P35372+P41143; cell-based MOR-DOR heterodimer luminescence; inhibition, % at 9.3 µM; 340,000 tested, 0.21% active; in the data active means inhibition above about 22%, passing the limit was not always enough;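 further: 0% = cells with DMSO and 100% = wells without cells with DMSO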
HTR5A ag ctr: HTR5A agonism, opioid heterodimer counter-screen; AID 504692; HTR5A agonist assay, luminescence, cell-based; 340,000 tested, 0.61% active; activation, % at 9.3 µM; P47898; in the data active means activation mostly above about 9.5%, no sharp cut-off; inactive means mostly below about 7.6%;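 further: 0% = cells with vehicle only and 100% = reference agonist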
MOR-DOR ag: OPRM1-OPRD1 heterodimerization agonism; P35372+P41143; cells, luminescence; activation, % at 9.3 µM; 340,000 tested, 0.3% active; AID 504326; in the data active means activation above about 18%;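 further: 0% = vehicle-treated cells and 100% = reference agonist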
DAGLB inhibitor: blocks human DAGLB lipase activity | Q8NCG7 | HEK293T DAGLB membrane lysate, EnzChek fluorogenic substrate | inhibition, % at 5.17 µM | 340,000 tested, 0.059% active; in the data active means inhibition above about 34%;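 further: 0% = enzyme with vehicle and 100% = wells lacking enzyme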
Target sequence (Q8NCG7 whole entry, looked up): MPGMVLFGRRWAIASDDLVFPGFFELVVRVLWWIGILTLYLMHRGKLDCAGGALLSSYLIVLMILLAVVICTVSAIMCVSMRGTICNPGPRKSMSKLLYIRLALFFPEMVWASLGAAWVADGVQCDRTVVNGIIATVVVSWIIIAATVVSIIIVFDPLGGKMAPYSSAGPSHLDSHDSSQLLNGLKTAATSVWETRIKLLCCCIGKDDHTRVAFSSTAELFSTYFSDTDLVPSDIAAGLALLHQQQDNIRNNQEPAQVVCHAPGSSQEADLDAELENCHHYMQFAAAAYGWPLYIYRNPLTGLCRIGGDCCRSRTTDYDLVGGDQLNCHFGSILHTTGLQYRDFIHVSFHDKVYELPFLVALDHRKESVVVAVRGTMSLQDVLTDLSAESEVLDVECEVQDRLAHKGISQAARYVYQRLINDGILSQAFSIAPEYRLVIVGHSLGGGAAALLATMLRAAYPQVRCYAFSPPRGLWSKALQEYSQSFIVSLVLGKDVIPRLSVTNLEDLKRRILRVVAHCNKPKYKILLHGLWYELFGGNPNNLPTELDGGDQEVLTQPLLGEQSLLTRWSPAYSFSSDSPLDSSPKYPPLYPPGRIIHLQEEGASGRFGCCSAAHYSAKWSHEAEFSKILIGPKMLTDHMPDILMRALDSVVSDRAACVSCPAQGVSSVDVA
HTR5A inv ag: counter-screen for OPRM1-OPRD1 inverse agonists: human HTR5A inverse agonism; P47898; HTR5A cell line, luminescence; inhibition, % at 9.3 µM; 340,000 tested, 0.083% active; AID 504634; in the data active means inhibition mostly above about 23%, no sharp cut-off; inactive means mostly below about 18%;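 further: 0% = cells with DMSO and 100% = no-cell wells with DMSO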
Arr AP2 block: human beta-arrestin and AP2 interaction inhibition; 340,000 tested, 0.31% active; FITC-arrestin peptide / GST-AP2 beads, flow cytometry; AP2 beta2 appendage carries R879A mutation; inhibition, % at 10 µM; AID 504490;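 active means inhibition above a set limit, near 3 SD of compounds lacking own fluorescence, cut at about 54% in these data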;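 further: plate controls were DMSO wells for no effect and 5 µM unlabelled arrestin peptide for full effect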
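Assay system: GST-AP2 R879A bound to glutathione beads, E. coli-expressed; Medium: PBS with 0.05% Tween 20 and 0.1% BSA; Also added: fluorescein-tagged arrestin peptide at 50 nM final; Timing: 12 min plus 1 h, RT; Measured by: flow cytometry, FL1 (488/535 nm); Evaluation: percent drop in bead-associated FITC signal.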
Arr-AP2 CP1: blocks beta-arrestin peptide binding to human AP2. AID 504908. 1,300 tested, 2% active. inhibition, % at 10 µM. GST-AP2 beads, FITC arrestin peptide binding, flow cytometry; GST-fused beta2-adaptin appendage, R879A mutant. shares compounds with Arr AP2 block;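 active means inhibition above a set limit, roughly 3 SD of non-fluorescent compound noise, cut at about 38% in these data; inactive means inhibition at or below that limit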;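 further: loss of bead fluorescence from 50 nM FITC arrestin peptide bound to appendage; 0% = negative control wells and 100% = excess unlabelled arrestin peptide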
GST GSH counter: GST-GSH bead binding interference, counter-screen; shares compounds with Arr AP2 block; GST-fluorescein binding to GSH beads, fluorescence; inhibition, % at 10 µM; 1,300 tested, 2% active;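 active means inhibition above 50%, about 3 SD of the inhibition seen with non-fluorescent compounds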;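 further: fluorescein maleimide labelled GST captured on 4 micron glutathione beads; higher means more loss of bead fluorescence from quenching or blocked binding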
Active calls of the source: *.

CCCCN1CC(COCc2ccccc2)Oc2cccc(OCCN3C(=O)[C@@H]4[C@H](C3=O)C3C=C[C@H]4C3)c2S1(=O)=O (stereo partly specified) was read as OPRM1-OPRD1 inv -5, HTR5A ag ctr 0, MOR-DOR ag 1, DAGLB inhibitor -11, HTR5A inv ag -1 and Arr AP2 block -14.
`O=c1[nH]nc(-c2ccc[nH]2)[nH]1` gave DAGLB inhibitor -3.
Screening CN(C(=O)c1cccc(NC(=O)Cc2cccc(NC(=O)C3CCCN(C(=O)C4CCC4)C3)c2)c1)C1CCC1 (stereo unspecified) returned OPRM1-OPRD1 inv -13, HTR5A ag ctr 0, MOR-DOR ag 3, DAGLB inhibitor 3, HTR5A inv ag -1 and Arr AP2 block 45.
COC(c1ccccc1)c1nnc(CCC(=O)N2CCN(C3CCCC3)CC2)o1 (stereo unspecified) was read as OPRM1-OPRD1 inv 5, HTR5A ag ctr 9, MOR-DOR ag -2, DAGLB inhibitor -1, HTR5A inv ag -10, Arr AP2 block 69*, Arr-AP2 CP1 17 and GST GSH counter -8.
Screening CC(=O)Nc1cccc(-c2csc(N)n2)c1 returned OPRM1-OPRD1 inv 5, HTR5A ag ctr -2, MOR-DOR ag -1, DAGLB inhibitor 2, HTR5A inv ag 2, Arr AP2 block 55*, Arr-AP2 CP1 2 and GST GSH counter -1.
Cc1ccc(-n2nc3c(c2NC(=O)c2cc4ccccc4o2)CS(=O)(=O)C3)cc1 was read as OPRM1-OPRD1 inv 14, HTR5A ag ctr -3, MOR-DOR ag -3, DAGLB inhibitor 2, HTR5A inv ag 4, Arr AP2 block 57*, Arr-AP2 CP1 0 and GST GSH counter -2.
CCc1noc(C)c1C(=O)NCCN1C(=O)S/C(=C\c2ccccc2F)C1=O was read as DAGLB inhibitor -2.
For CC12CCC(=O)N1C(C(=O)OCC(=O)Nc1ccc(C(F)(F)F)cc1)CS2 (stereo unspecified) the results were OPRM1-OPRD1 inv -15, HTR5A ag ctr 8, MOR-DOR ag 4, DAGLB inhibitor -1, HTR5A inv ag -19, Arr AP2 block 10, Arr-AP2 CP1 -4 and GST GSH counter -6.
Screening Cc1cc(/C=C2/NC(=O)N(Cc3ccccc3F)C2=O)c(C)n1-c1ccccn1 returned OPRM1-OPRD1 inv 8, HTR5A ag ctr 1, MOR-DOR ag -2, DAGLB inhibitor 5, HTR5A inv ag -5, Arr AP2 block 88*, Arr-AP2 CP1 -7 and GST GSH counter 72*.
`Cc1ccc(C(C)C)cc1-n1nnc(-c2cccc(Cc3ccc4ccccc4c3)c2)c1C(C)O` (stereo unspecified) gave DAGLB inhibitor -20.
Screening Cc1c(C(=O)N/N=C/c2ccc(N(C)C)cc2)[nH]c2ccc(Cl)cc12 returned OPRM1-OPRD1 inv 10, HTR5A ag ctr 4, MOR-DOR ag -2, DAGLB inhibitor -1, HTR5A inv ag -1, Arr AP2 block 90*, Arr-AP2 CP1 14 and GST GSH counter -7.
Screening Cc1cccc(C(=O)OCC(=O)c2c(N)n(CC(C)C)c(=O)n(C)c2=O)c1[N+](=O)[O-] returned OPRM1-OPRD1 inv -5, HTR5A ag ctr -1, MOR-DOR ag 1, DAGLB inhibitor -3, HTR5A inv ag 3 and Arr AP2 block -9.
For CCN(CC)C(=O)Cn1cc(SCC(=O)NC2CCCCC2)c2ccccc21 the results were DAGLB inhibitor 0.
For Cc1ccc(N(CCC#N)C(=O)COC(=O)c2ccccn2)cc1 the results were OPRM1-OPRD1 inv 13, HTR5A ag ctr -5, MOR-DOR ag -2, DAGLB inhibitor 0, HTR5A inv ag -8, Arr AP2 block 69*, Arr-AP2 CP1 -6 and GST GSH counter -1.
Cc1noc(C)c1NC(=O)N(C)C[C@@H]1Oc2ncc(Br)cc2C(=O)N([C@@H](C)CO)C[C@H]1C was read as DAGLB inhibitor -1.
Screening CC(C)C(=NO)c1ccccc1 returned OPRM1-OPRD1 inv 8, HTR5A ag ctr 0, MOR-DOR ag -2, DAGLB inhibitor -2, HTR5A inv ag -1 and Arr AP2 block -16.
COc1cc(CNC[C@H]2O[C@@H](n3ccc(N)nc3=O)[C@H](O)[C@@H]2O)ccc1OCc1ccc(C)cc1 was read as DAGLB inhibitor 0.
COc1ccc(NC(=O)CN(C)C(=O)/C=C/c2ccc(S(=O)(=O)N3CCCCCC3)cc2)cc1 was read as OPRM1-OPRD1 inv 8, HTR5A ag ctr 2, MOR-DOR ag -1, DAGLB inhibitor -5, HTR5A inv ag -6 and Arr AP2 block 2.
For COc1ccc(CC(=O)OC(C)C(=O)NC2CCCCC2C)cc1 (stereo unspecified) the results were OPRM1-OPRD1 inv 11, HTR5A ag ctr 3, MOR-DOR ag -2, DAGLB inhibitor 0, HTR5A inv ag -19 and Arr AP2 block -8.
CCOc1cccc(-c2cc(=O)[nH][nH]2)c1 was read as OPRM1-OPRD1 inv 15, HTR5A ag ctr 0, MOR-DOR ag -3, DAGLB inhibitor 8, HTR5A inv ag 29, Arr AP2 block 74*, Arr-AP2 CP1 -4 and GST GSH counter -5.
Screening COc1ccc(CCN(Cc2ccccn2)C(=S)Nc2cccc(SC)c2)cc1OC returned OPRM1-OPRD1 inv 12, HTR5A ag ctr 0, MOR-DOR ag -2, DAGLB inhibitor -2, HTR5A inv ag 1 and Arr AP2 block -12.
For COc1ccc(-c2cc(-c3ccccc3)c(C#N)c(SCC(=O)O)n2)cc1 the results were OPRM1-OPRD1 inv 20, HTR5A ag ctr 8, MOR-DOR ag -4, DAGLB inhibitor 2, HTR5A inv ag 1 and Arr AP2 block 31.
`Cc1ccc(C(NC(=O)C(C)C)c2cc([N+](=O)[O-])c3cccnc3c2O)cc1` (stereo unspecified) gave OPRM1-OPRD1 inv 8, HTR5A ag ctr -1, MOR-DOR ag -2, DAGLB inhibitor 8, HTR5A inv ag 9 and Arr AP2 block 9.
Cn1c(SCC(=O)NC2CCCC2)nnc1-c1ccccn1 was read as OPRM1-OPRD1 inv 10, HTR5A ag ctr -7, MOR-DOR ag -3, DAGLB inhibitor -1, HTR5A inv ag 17, Arr AP2 block 60*, Arr-AP2 CP1 -14 and GST GSH counter -9.
CCn1cnc2cc(NS(=O)(=O)c3ccc(OC)c(OC)c3)ccc21 was read as OPRM1-OPRD1 inv 1, HTR5A ag ctr -3, MOR-DOR ag 0, DAGLB inhibitor 0, HTR5A inv ag 9, Arr AP2 block 61*, Arr-AP2 CP1 2 and GST GSH counter -5.

Screening data from PubChem BioAssay.
